How the values were obtained:
Format in all cases: functional
HL-60(TB) = test: Cytotoxicity against human HL-60(TB) cells after 48 hrs by SRB assay; conditions: HL-60, 48 h
Method in brief: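 NCI 60-line five-dose screen. Cells are grown in RPMI 1640 with 5% FBS and 2 mM glutamine, plated at 5000–40,000 cells/well, and preincubated 24 h at 37 °C in 5% CO2. Compound is dissolved in DMSO and given at five concentrations (10-fold or ½-log dilutions) for 48 h. Cells are TCA-fixed (HL-60(TB), suspension: 16% final; HOP92, adherent: 10% final), SRB-stained and read at 515 nm. GI50 comes from [(Ti−Tz)/(C−Tz)]×100 = 50.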

A549 = test: Cytotoxicity against human A549 cells after 48 hrs by SRB assay; conditions: A549, 48 h
Method in brief: (§1)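 NCI 60-cell five-dose screen. Cells grown in RPMI 1640 with 5% FBS and 2 mM glutamine, plated at 5000–40,000 cells/well, and preincubated 24 h at 37 °C in 5% CO2. Time-zero plates fixed with TCA. Five serial dilutions of DMSO stock added, then 48 h exposure. TCA fixation, 0.4% SRB staining, absorbance read at 515 nm. GI50 from [(Ti−Tz)/(C−Tz)]×100 = 50.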

EKVX = test: Cytotoxicity against human EKVX cells after 48 hrs by SRB assay; method in brief: as §1
NCI-H460 = test: Cytotoxicity against human NCI-H460 cells after 48 hrs by SRB assay; conditions: NCI-H460, 48 h
Method in brief: (§2)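 Five-dose screen, 10-fold or ½-log dilutions, compound stock in DMSO. Cells were in RPMI 1640 with 5% FBS and 2 mM glutamine at 5000–40,000 cells/well, preincubated 24 h, 37 °C, 5% CO₂, with a time-zero plate TCA-fixed. After 48 h drug exposure, cells were TCA-fixed and stained with 0.4% SRB, read at 515 nm. GI50, TGI and LC50 were derived from time-zero, control and test absorbances.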

COLO 205 = test: Cytotoxicity against human COLO205 cells after 48 hrs by SRB assay; conditions: COLO 205, 48 h; method in brief: as §1
HCC 2998 = test: Cytotoxicity against human HCC2998 cells after 48 hrs by SRB assay; conditions: HCC 2998, 48 h; method in brief: as §1
HCT-116 = test: Cytotoxicity against human HCT116 cells after 48 hrs by SRB assay; conditions: HCT-116, 48 h; method in brief: as §1
KM12 = test: Cytotoxicity against human KM12 cells after 48 hrs by SRB assay; conditions: KM12, 48 h; method in brief: as §1
SNB-19 = test: Cytotoxicity against human SNB19 cells after 48 hrs by SRB assay; conditions: SNB-19, 48 h; method in brief: as §2
U-251 = test: Cytotoxicity against human U251 cells after 48 hrs by SRB assay; conditions: U-251, 48 h
Method in brief: (§3)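 NCI 60-panel five-dose screen. Cells in RPMI 1640 with 5% FBS and 2 mM glutamine, plated at 5000–40,000 cells/well and preincubated 24 h at 37 °C under 5% CO2. Five 10-fold or half-log dilutions were added from a DMSO stock for 48 h. Cells were TCA-fixed (SR settled cells: 16% final), SRB-stained and read at 515 nm. GI50 was taken where (Ti−Tz)/(C−Tz)×100 = 50.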

LOX IMVI = test: Cytotoxicity against human LOXIMVI cells after 48 hrs by SRB assay; method in brief: as §1
Malme-3M = test: Cytotoxicity against human MALME-3M cells after 48 hrs by SRB assay; method in brief: as §1
MDA-MB-435 = test: Cytotoxicity against human MDA-MB-435 cells after 48 hrs by SRB assay; conditions: MDA-MB-435, 48 h; method in brief: as §1
SK-MEL-2 = test: Cytotoxicity against human SK-MEL-2 cells after 48 hrs by SRB assay; conditions: SK-MEL-2, 48 h; method in brief: as §2
OVCAR-4 = test: Cytotoxicity against human OVCAR4 cells after 48 hrs by SRB assay; conditions: OVCAR-4, 48 h; method in brief: as §2
OVCAR-5 = test: Cytotoxicity against human OVCAR5 cells after 48 hrs by SRB assay; conditions: OVCAR-5, 48 h; method in brief: as §2
786-0 = test: Cytotoxicity against human 786-0 cells after 48 hrs by SRB assay; conditions: 786-0, 48 h; method in brief: as §1
SN12C = test: Cytotoxicity against human SN12C cells after 48 hrs by SRB assay; method in brief: as §2
TK-10 = test: Cytotoxicity against human TK10 cells after 48 hrs by SRB assay; conditions: TK-10, 48 h; method in brief: as §3
UO-31 = test: Cytotoxicity against human UO31 cells after 48 hrs by SRB assay; conditions: UO-31, 48 h; method in brief: as §3
MCF7 = test: Cytotoxicity against human MCF7 cells after 48 hrs by SRB assay; conditions: MCF7, 48 h; method in brief: as §1
Hs-578T = test: Cytotoxicity against human Hs578T cells after 48 hrs by SRB assay; method in brief: as §1
BT-549 = test: Cytotoxicity against human BT549 cells after 48 hrs by SRB assay; conditions: BT-549, 48 h; method in brief: as §1
T47D = test: Cytotoxicity against human T47D cells after 48 hrs by SRB assay; method in brief: as §3
MDA-MB-468 = test: Cytotoxicity against human MDA-MB-468 cells after 48 hrs by SRB assay; conditions: MDA-MB-468, 48 h; method in brief: as §2

Question: How did the GI50 (HL-60(TB)) turn out when `CSC1=Nc2c(c(C)c(-c3ccccc3)n2CCCCl)C2=NC(=O)CN12` was run?
Answer: 3.39 µM

Question: What about the CC50 (HL-60(TB); read-out: pLC50 (the source's name) (converted)) of the same molecule?
Answer: > 100 µM

Question: What about the TGI (HL-60(TB); read-out: pTGI (converted)) of the same molecule?
Answer: > 100 µM

Question: What about the GI50 (A549) of the same molecule?
Answer: 7.76 µM

Question: And the LC50 (A549)?
Answer: > 100 µM

Question: And the TGI (A549; read-out: pTGI (converted))?
Answer: 66.1 µM

Question: What about the GI50 (EKVX) of the same molecule?
Answer: 6.92 µM

Question: And the LC50 (EKVX)?
Answer: > 100 µM

Question: And the TGI (EKVX; read-out: pTGI (converted))?
Answer: 30.9 µM

Question: And the GI50 (NCI-H460)?
Answer: 3.72 µM

Question: What about the LC50 (NCI-H460) of the same molecule?
Answer: 56.2 µM

Question: And the TGI (NCI-H460; read-out: pTGI (converted))?
Answer: 15.1 µM

Question: What about the GI50 (COLO 205) of the same molecule?
Answer: 4.17 µM

Question: What about the LC50 (COLO 205) of the same molecule?
Answer: 47.9 µM

Question: And the TGI (COLO 205; read-out: pTGI (converted))?
Answer: 15.1 µM

Question: And the GI50 (HCC 2998)?
Answer: 4.57 µM

Question: And the LC50 (HCC 2998)?
Answer: 64.6 µM

Question: What about the TGI (HCC 2998; read-out: pTGI (converted)) of the same molecule?
Answer: 19.5 µM

Question: And the GI50 (HCT-116)?
Answer: 3.16 µM

Question: And the LC50 (HCT-116)?
Answer: > 100 µM

Question: What about the TGI (HCT-116; read-out: pTGI (converted)) of the same molecule?
Answer: 47.9 µM

Question: What about the GI50 (KM12) of the same molecule?
Answer: 4.17 µM

Question: What about the LC50 (KM12) of the same molecule?
Answer: 81.3 µM

Question: And the TGI (KM12; read-out: pTGI (converted))?
Answer: 18.6 µM

Question: What about the GI50 (SNB-19) of the same molecule?
Answer: 3.98 µM

Question: And the LC50 (SNB-19)?
Answer: 45.7 µM

Question: And the TGI (SNB-19; read-out: pTGI (converted))?
Answer: 17.8 µM

Question: And the GI50 (U-251)?
Answer: 3.89 µM

Question: What about the LC50 (U-251) of the same molecule?
Answer: 53.7 µM

Question: What about the TGI (U-251; read-out: pTGI (converted)) of the same molecule?
Answer: 16.2 µM

Question: And the GI50 (LOX IMVI)?
Answer: 4.17 µM

Question: What about the LC50 (LOX IMVI) of the same molecule?
Answer: 50.1 µM

Question: And the TGI (LOX IMVI; read-out: pTGI (converted))?
Answer: 17.4 µM

Question: And the GI50 (Malme-3M)?
Answer: 8.32 µM

Question: And the LC50 (Malme-3M)?
Answer: 58.9 µM

Question: And the TGI (Malme-3M; read-out: pTGI (converted))?
Answer: 23.4 µM

Question: What about the GI50 (MDA-MB-435) of the same molecule?
Answer: 2.04 µM

Question: What about the LC50 (MDA-MB-435) of the same molecule?
Answer: 17.4 µM

Question: And the TGI (MDA-MB-435; read-out: pTGI (converted))?
Answer: 4.68 µM

Question: What about the GI50 (SK-MEL-2) of the same molecule?
Answer: 10.5 µM

Question: What about the LC50 (SK-MEL-2) of the same molecule?
Answer: 74.1 µM

Question: And the TGI (SK-MEL-2; read-out: pTGI (converted))?
Answer: 27.5 µM

Question: And the GI50 (OVCAR-4)?
Answer: 6.76 µM

Question: And the LC50 (OVCAR-4)?
Answer: > 100 µM

Question: And the TGI (OVCAR-4; read-out: pTGI (converted))?
Answer: 44.7 µM

Question: What about the GI50 (OVCAR-5) of the same molecule?
Answer: 11.5 µM

Question: And the LC50 (OVCAR-5)?
Answer: > 100 µM

Question: What about the TGI (OVCAR-5; read-out: pTGI (converted)) of the same molecule?
Answer: 38 µM

Question: What about the GI50 (786-0) of the same molecule?
Answer: 8.51 µM

Question: What about the LC50 (786-0) of the same molecule?
Answer: > 100 µM

Question: And the TGI (786-0; read-out: pTGI (converted))?
Answer: 61.7 µM

Question: And the GI50 (SN12C)?
Answer: 6.31 µM

Question: And the LC50 (SN12C)?
Answer: > 100 µM

Question: And the TGI (SN12C; read-out: pTGI (converted))?
Answer: 38.9 µM

Question: And the GI50 (TK-10)?
Answer: 8.51 µM

Question: What about the LC50 (TK-10) of the same molecule?
Answer: > 100 µM

Question: What about the TGI (TK-10; read-out: pTGI (converted)) of the same molecule?
Answer: 77.6 µM

Question: And the GI50 (UO-31)?
Answer: 10.5 µM

Question: What about the LC50 (UO-31) of the same molecule?
Answer: 77.6 µM

Question: And the TGI (UO-31; read-out: pTGI (converted))?
Answer: 28.8 µM

Question: What about the GI50 (MCF7) of the same molecule?
Answer: 3.39 µM

Question: What about the LC50 (MCF7) of the same molecule?
Answer: 77.6 µM

Question: What about the TGI (MCF7; read-out: pTGI (converted)) of the same molecule?
Answer: 16.6 µM

Question: What about the GI50 (Hs-578T) of the same molecule?
Answer: 6.31 µM

Question: What about the LC50 (Hs-578T) of the same molecule?
Answer: > 100 µM

Question: And the TGI (Hs-578T; read-out: pTGI (converted))?
Answer: 34.7 µM

Question: And the GI50 (BT-549)?
Answer: 4.9 µM

Question: And the LC50 (BT-549)?
Answer: > 100 µM

Question: And the TGI (BT-549; read-out: pTGI (converted))?
Answer: 35.5 µM

Question: What about the GI50 (T47D) of the same molecule?
Answer: 2.63 µM

Question: What about the LC50 (T47D) of the same molecule?
Answer: 95.5 µM

Question: What about the TGI (T47D; read-out: pTGI (converted)) of the same molecule?
Answer: 11 µM

Question: And the GI50 (MDA-MB-468)?
Answer: 3.16 µM

Question: And the LC50 (MDA-MB-468)?
Answer: 60.3 µM

Question: And the TGI (MDA-MB-468; read-out: pTGI (converted))?
Answer: 13.2 µM

Source: ChEMBL document CHEMBL2062453, “Lead optimization through VLAK protocol: new annelated pyrrolo-pyrimidine derivatives as antitumor agents” (2012)
